In ChEMBL document CHEMBL4715794, “Design, Synthesis, and Biological Evaluation of Novel Cyclic Adenosine-Inosine Monophosphate (cAIMP) Analogs That Activate Stimulator of Interferon Genes (STING)” (J Med Chem, 2016):
The source made the active and inactive calls. The calls are words filed in the database; no cut-off is given here.

Columns and labels:
RAW [1] = experiment: Induction of type I IFN production in mouse RAW-Lucia ISG-KO-STING cells at 0.08 to 60 ug/ml incubated for 48 hrs by luciferase reporter gene assay; type: functional, cell-based; conditions: dose 0.08-60 µg/ml
Nuclease P1 [2] = target: T1, Nuclease P1 (Penicillium citrinum, UniProt P24289); experiment: Stability in presence of nuclease P1 assessed as parent compound remaining level at 7 ug incubated for 2 hrs by HPLC analysis; type: ADME; conditions: at 7 µg; for Stabilty: in vitro, 2 h
T1 sequence (P24289 whole entry): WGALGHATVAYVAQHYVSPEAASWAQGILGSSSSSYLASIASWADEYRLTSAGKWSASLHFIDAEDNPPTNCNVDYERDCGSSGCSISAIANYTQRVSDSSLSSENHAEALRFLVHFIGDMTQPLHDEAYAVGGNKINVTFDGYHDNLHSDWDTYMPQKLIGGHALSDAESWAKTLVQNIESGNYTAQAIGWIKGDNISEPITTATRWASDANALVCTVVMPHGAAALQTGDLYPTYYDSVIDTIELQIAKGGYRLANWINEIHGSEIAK
How it was run: (§1)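 7 µg CDN incubated at 37 °C with 2.5 mU NP1 in 30 mM acetate buffer, 2 mM ZnCl2, pH 5.3 (water control). Aliquots taken from 0 to 2 h, heated 100 °C for 2 min, frozen, then analysed by reverse-phase UPLC with UV detection.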

[3] = Stability in presence of snake venom phosphodiesterase assessed as parent compound remaining level at 7 ug incubated for 2 hrs by HPLC analysis; type: ADME; conditions: in vitro, at 7 µg
How it was run: (§2)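 7 µg of each CDN incubated at 37 °C in a water bath with 21 µL of enzyme solution (160 µg snake venom phosphodiesterase in PBS with 0.6 mM MgCl2), with water as the no-enzyme control. Aliquots were taken at time points from 0 to 2 h, heated at 100 °C for 2 min, frozen, then injected onto a C18 UHPLC column with UV detection to follow the parent compound.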

[4] = target: T2, ENPP1 (ectonucleotide pyrophosphatase/phosphodiesterase family member 1) (Homo sapiens, UniProt P22413); experiment: Stability in presence of ENPP1 ( unknown origin) assessed as half life by HPLC analysis; conditions: ENPP1 (isolated enzyme, unknown origin)
T2 sequence (P22413 whole entry): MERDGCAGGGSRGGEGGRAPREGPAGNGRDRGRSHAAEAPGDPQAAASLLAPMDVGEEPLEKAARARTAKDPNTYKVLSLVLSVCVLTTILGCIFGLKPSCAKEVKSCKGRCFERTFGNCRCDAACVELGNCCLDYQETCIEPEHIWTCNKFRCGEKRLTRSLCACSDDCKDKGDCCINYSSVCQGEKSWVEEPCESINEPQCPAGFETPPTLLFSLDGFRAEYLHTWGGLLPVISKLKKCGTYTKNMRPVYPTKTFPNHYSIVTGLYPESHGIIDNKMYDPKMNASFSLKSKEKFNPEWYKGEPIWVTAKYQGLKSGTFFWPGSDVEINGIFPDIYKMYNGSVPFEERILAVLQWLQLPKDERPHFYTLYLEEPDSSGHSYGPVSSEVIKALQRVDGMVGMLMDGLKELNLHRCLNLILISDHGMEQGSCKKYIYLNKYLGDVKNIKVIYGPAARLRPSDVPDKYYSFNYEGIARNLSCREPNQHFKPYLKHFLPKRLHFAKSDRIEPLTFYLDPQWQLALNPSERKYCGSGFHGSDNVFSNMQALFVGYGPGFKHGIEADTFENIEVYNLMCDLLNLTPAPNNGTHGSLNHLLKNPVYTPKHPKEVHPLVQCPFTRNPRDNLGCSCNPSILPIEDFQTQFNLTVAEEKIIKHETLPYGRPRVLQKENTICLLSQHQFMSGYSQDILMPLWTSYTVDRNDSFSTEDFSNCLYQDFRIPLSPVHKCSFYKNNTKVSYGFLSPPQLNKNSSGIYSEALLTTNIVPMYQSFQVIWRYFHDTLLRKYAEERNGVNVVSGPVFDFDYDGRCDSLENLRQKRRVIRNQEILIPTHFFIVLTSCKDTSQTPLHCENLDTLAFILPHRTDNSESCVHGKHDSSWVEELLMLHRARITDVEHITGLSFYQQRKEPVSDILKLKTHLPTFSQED

[5] = Stability in presence of snake venom phosphodiesterase assessed as parent compound remaining level at 7 ug incubated for >2 hrs by HPLC analysis; type: ADME; conditions: at 7 µg
[6] = target: T3, Stimulator of interferon genes protein (Mus musculus, UniProt Q3TBT3); experiment: Activation of STING in mouse RAW-Lucia ISG cells assessed as induction of type I IFNs stimulation by measuring induction of IRF pathway incubated for 48 hrs by luciferase reporter gene assay; type: cell-based
T3 sequence (Q3TBT3 whole entry): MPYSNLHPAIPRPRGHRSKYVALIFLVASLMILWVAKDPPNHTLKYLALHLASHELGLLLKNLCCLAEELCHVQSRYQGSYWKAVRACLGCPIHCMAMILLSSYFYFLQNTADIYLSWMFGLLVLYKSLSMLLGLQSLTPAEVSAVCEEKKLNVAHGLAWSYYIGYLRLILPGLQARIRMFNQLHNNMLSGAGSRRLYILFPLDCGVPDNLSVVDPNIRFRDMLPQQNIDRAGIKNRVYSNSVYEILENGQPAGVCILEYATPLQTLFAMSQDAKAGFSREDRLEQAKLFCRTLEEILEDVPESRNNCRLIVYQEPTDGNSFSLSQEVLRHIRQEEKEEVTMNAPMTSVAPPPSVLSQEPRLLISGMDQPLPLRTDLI
How it was run: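 Cells (~100,000/well) stimulated 48 h at 37 °C, 5% CO2, with saline vehicle or compound in saline at seven concentrations. Luciferase reporter read with Quanti-Luc. EC50 from log(agonist) dose-response fit; mean ± SD of three independent experiments.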

[7] = target: T4, Stimulator of interferon genes protein (Mus musculus) (UniProt Q3TBT3); experiment: Activation of STING in mouse RAW-Lucia ISG cells assessed as induction of type I IFNs stimulation by measuring induction of IRF pathway incubated for 48 hrs by luciferase reporter gene assay relative to 2',3'-cGAMP; type: cell-based; conditions: filed as activator
T4 sequence (whole entry): T3 sequence (Q3TBT3 whole entry)
How it was run: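 RAW-Lucia ISG cells (~100,000/well), 48 h at 37 °C, 5% CO2, compound in saline at seven concentrations, Quanti-Luc luciferase read-out. Emax taken as fitted top plateau, normalized to the 2',3'-cGAMP response in each assay; mean percentage ± SD of three independent experiments.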

[8] = target: T5, Stimulator of interferon genes protein (Homo sapiens, UniProt Q86WV6); experiment: Activation of STING in human blood assessed as induction of type I IFNs incubated for 18 to 20 hrs by QUANTI-Blue assay; type: tissue-based
T5 sequence (Q86WV6 whole entry): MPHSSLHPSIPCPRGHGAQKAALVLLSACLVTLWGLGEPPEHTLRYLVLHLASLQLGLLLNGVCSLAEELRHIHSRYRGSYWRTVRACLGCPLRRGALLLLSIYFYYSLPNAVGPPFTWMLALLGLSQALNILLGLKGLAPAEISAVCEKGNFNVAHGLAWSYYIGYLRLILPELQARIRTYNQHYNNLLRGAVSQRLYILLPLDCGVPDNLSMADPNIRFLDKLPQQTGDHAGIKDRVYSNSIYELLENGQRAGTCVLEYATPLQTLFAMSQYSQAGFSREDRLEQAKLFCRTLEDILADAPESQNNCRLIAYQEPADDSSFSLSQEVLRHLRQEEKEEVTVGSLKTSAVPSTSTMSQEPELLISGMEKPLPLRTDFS

Nuclease P1 [9] = target: T1, Nuclease P1; experiment: Stability in presence of nuclease P1 assessed as half life at 7 ug incubated for 2 hrs by HPLC analysis; type: ADME; conditions: nuclease P1 (isolated enzyme), dose 7 µg; how it was run: as §1
[10] = target: T5, Stimulator of interferon genes protein; experiment: Activation of STING in human blood assessed as increase in IL-1 production at 10 ug/ml incubated for 18 to 20 hrs by QUANTI-Blue assay; type: tissue-based; conditions: filed as activator, time 18-20 hrs
How it was run: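 Whole blood from healthy donors, diluted 1:2 in RPMI with sodium pyruvate, incubated 18–20 h at 37 °C with CDN in saline. Supernatants assayed on HEK-Blue IL-1R reporter cells (~50,000/well, ~20 h, 37 °C), SEAP read with QUANTI-Blue. Fold induction over unstimulated; mean of fifteen donors over three experiments.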

[11] = (§3) Stability in presence of snake venom phosphodiesterase assessed as parent compound degradation at 7 ug incubated for 2 hrs by HPLC analysis; type: ADME; conditions: 2 h; how it was run: as §2
RAW [12] = experiment: Induction of type I IFN production in mouse RAW-Lucia ISG-KO-STING cells at 0.08 to 100 ug/ml incubated for 48 hrs by luciferase reporter gene assay; type: functional, cell-based; conditions: dose 0.08-100 µg/ml
[13] = test system: snake venom phosphodiesterase; experiment: as §3; type: ADME; conditions: snake venom phosphodiesterase, read-out: Drug degradation; how it was run: as §2

| Compound | Activity (RAW [1]) | Stabilty [3] | EC50 [6] | Emax [7] | EC50 [8] | also measured |
| --- | --- | --- | --- | --- | --- | --- |
| Nc1nc2c(ncn2[C@@H]2O[C@@H]3COP(=O)(O)O[C@H]4[C@@H](O)[C@H](n5cnc6c(N)ncnc65)O[C@@H]4COP(=O)(O)O[C@@H]2[C@@H]3O)c(=O)[nH]1 | inactive | Stable |  |  |  | remaining at 2 h, 7 ug (Nuclease P1 [2]; nuclease P1 (isolated enzyme), time 2 hrs, read-out: Stabilty): 83%; half-life [4]: 60 min |
| Nc1ncnc2c1ncn2[C@H]1C[C@@H]2OP(=O)(S)OC[C@H]3O[C@@H](n4cnc5c(O)ncnc54)[C@H](F)[C@@H]3OP(=O)(S)OC[C@H]2O1 (stereo partly specified) | inactive | Stable | 2.2 µM | 83% | 4.7 µM | Stabilty [5]: Stable |
| Nc1ncnc2c1ncn2[C@@H]1O[C@@H]2COP(=O)(O)O[C@H]3C[C@H](n4cnc5c(O)ncnc54)O[C@@H]3COP(=O)(O)O[C@H]2[C@H]1F | inactive |  | 9.1 µM | 99% | 3.6 µM |  |
| Nc1ncnc2c1ncn2[C@H]1C[C@@H]2OP(=O)(O)OC[C@H]3O[C@@H](n4cnc5c(O)ncnc54)[C@H](F)[C@@H]3OP(=O)(O)OC[C@H]2O1 | inactive | Stable | 5 µM | 93% | 2.8 µM |  |
| Nc1ncnc2c1ncn2[C@@H]1O[C@@H]2COP(=O)(O)O[C@@H]3[C@H](O)[C@@H](COP(=O)(O)O[C@@H]1[C@@H]2O)O[C@H]3n1cnc2c(O)ncnc21 | inactive |  |  | 95% |  |  |
| Nc1ncnc2c1ncn2[C@@H]1O[C@@H]2COP(=O)(O)O[C@@H]3[C@H](O)[C@@H](COP(=O)(O)O[C@H]2[C@H]1O)O[C@H]3n1cnc2c(=O)[nH]cnc21 | inactive |  | 6.1 µM | 85% |  | half-life at 7 ug (Nuclease P1 [9]): 7.1 min |
| Nc1nc2c(ncn2[C@@H]2O[C@@H]3COP(=O)(O)O[C@H]4[C@@H](O)[C@H](n5cnc6c(N)ncnc65)O[C@@H]4COP(=O)(O)O[C@@H]2C3)c(=O)[nH]1 |  |  |  |  |  | half-life [4]: 60 min |
| Nc1ncnc2c1ncn2[C@@H]1O[C@@H]2COP(=O)(S)O[C@H]3[C@@H](O)[C@H](n4cnc5c(O)ncnc54)O[C@@H]3COP(=O)(S)O[C@H]2[C@H]1O (stereo partly specified) | inactive | Stable | 4 µM | 115% | 10.6 µM | Stabilty (Nuclease P1 [2]): Stable |
| Nc1ncnc2c1ncn2[C@@H]1O[C@@H]2COP(=O)(O)O[C@H]3[C@@H](F)[C@H](n4cnc5c(O)ncnc54)O[C@@H]3COP(=O)(O)O[C@H]2[C@H]1F | inactive | Stable | 5.1 µM | 90% | 0.7 µM | Stabilty (Nuclease P1 [2]): Stable; Activity [10]: Active |
| Nc1ncnc2c1ncn2[C@@H]1O[C@@H]2COP(=O)(O)O[C@H]3[C@@H](O)[C@H](n4cnc5c(O)ncnc54)O[C@@H]3COP(=O)(O)O[C@@H]1[C@@H]2O | inactive |  |  | 85% |  |  |
| Nc1ncnc2c1ncn2[C@@H]1O[C@@H]2COP(=O)(S)O[C@H]3[C@@H](F)[C@H](n4cnc5c(O)ncnc54)O[C@@H]3COP(=O)(S)O[C@H]2[C@H]1F (stereo partly specified) | inactive | Stable | 0.6 µM | 104% | 0.4 µM | Stabilty (Nuclease P1 [2]): Stable; Activity [10]: Active; Stabilty [5]: Stable |
| Nc1ncnc2c1ncn2[C@@H]1O[C@@H]2COP(=O)(O)O[C@H]3[C@@H](O)[C@H](n4cnc5c(O)ncnc54)O[C@@H]3COP(=O)(O)O[C@H]2[C@H]1O | inactive |  |  | 107% |  | half-life at 7 ug (Nuclease P1 [9]): 23.1 min; Stabilty [11]: Unstable |
| Cc1ccc2c(=O)c3cccc(CC(=O)O)c3oc2c1C |  |  |  |  |  | Activity (RAW [12]): inactive |
| Nc1ncnc2c1ncn2[C@H]1C[C@@H]2OP(=O)(O)OC[C@H]3O[C@@H](n4cnc5c(O)ncnc54)C[C@@H]3OP(=O)(O)OC[C@H]2O1 | inactive | Stable | 11.6 µM | 91% | 9.9 µM | half-life at 7 ug (Nuclease P1 [9]): 5.7 min; metabolised at 2 h, 7 ug [13]: < 40% |
